# Data: ChEMBL document CHEMBL1154067, “Antiviral and cytotoxic activities of aminoarylazo compounds and aryltriazene derivatives” (Bioorg Med Chem, 2009)
# The source made the active and inactive calls. No rule for the calls is given here.
# How the values were obtained:
# [1] = Cytotoxicity against hamster BHK21 cells assessed as reduction in cell viability after 48 to 96 hrs by MTT assay; assay type: cell-based, Mesocricetus auratus, BHK-21; conditions: bhk-21
# Method in brief: (§1)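 Mock-infected cells in maintenance medium, MDBK at 6 × 10^5 and BHK at 1 × 10^6 cells/mL initial density, with or without serial compound dilutions. Run in parallel with antiviral assays. Viability by MTT after 48–96 h at 37 °C, 5% CO2. CC50 = concentration reducing viability 50%.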
# MT4 = test: Cytotoxicity against human MT4 cells after 96 hrs by MTT assay; assay type: cell-based; conditions: mt4, 96 h
# Method in brief: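 Exponentially growing mock-infected MT-4 seeded at 1 × 10^5 cells/mL in RPMI-1640 with 10% FCS, penicillin and streptomycin. Incubated with or without serial compound dilutions at 37 °C, 5% CO2. Viability by MTT after 96 h. CC50 = concentration reducing viability 50%.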
# Yellow fever virus = test: Antiviral activity against Yellow fever virus infected in BHK-21 cells assessed as inhibition of virus-induced cytopathicity after 3 to 4 days by MTT assay; assay type: functional, organism-based
# [2] = Cytotoxicity against MDBK cells after 48 to 96 hrs by MTT assay; assay type: cell-based, Bos taurus; conditions: cattle, mdbk; method in brief: as §1
# [3] = test system: Respiratory syncytial virus; test: Antiviral activity against Respiratory syncytial virus A2 infected in Vero-76 cells after 5 days by plaque reduction assay; assay type: functional, organism-based; conditions: human respiratory syncytial virus, A2, Vero 76, 120 h
# Poliovirus 1 = test: Antiviral activity against Human poliovirus 1 strain Sabin after 2 days by plaque reduction assay; assay type: functional; conditions: Enterovirus C, 48 h
# Coxsackievirus B2 = test: Antiviral activity against Coxsackie virus type B2 virus infected in african green monkey Vero-76 cells after 3 days by plaque reduction assay; assay type: functional, organism-based; conditions: Enterovirus B, Vero 76, 72 h
# Method in brief: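 Vero 76 cells seeded at 2 × 10^5 cells/well, grown overnight to confluence at 37 °C in 5% CO2, then infected at 50–100 PFU/well. Unadsorbed virus removed. Overlay of DMEM with 1% inactivated FCS and 0.75% methylcellulose, with or without serial compound dilutions. After 3 days at 37 °C, fixed and stained with crystal violet in PBS/50% ethanol; plaques counted. EC50 is the concentration reducing plaque number by 50%.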
# [4] = test system: Mammalian orthoreovirus 1; test: Antiviral activity against Reovirus-1 infected in BHK-21 cells assessed as inhibition of virus-induced cytopathicity after 3 to 4 days by MTT assay; assay type: functional, organism-based; conditions: Mammalian orthoreovirus 1, BHK-21
# Method in brief: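 BHK-21 cells seeded at 5 × 10^4 cells/well, grown overnight to confluent monolayers at 37 °C in 5% CO2, then infected at m.o.i. 0.01 in serum-free medium. One hour later, MEM Earle's with 1% final inactivated FCS added, with or without serial compound dilutions. Viability read by MTT after 3–4 days at 37 °C. EC50 is the concentration giving 50% protection from cytopathogenicity.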
# [5] = test system: Bovine viral diarrhea virus 1; test: Antiviral activity against Bovine viral diarrhea virus infected in MDBK cells assessed as inhibition of virus-induced cytopathicity after 3 to 4 days by MTT assay; assay type: functional, organism-based; conditions: Bovine viral diarrhea virus isolates and strains
# Human alphaherpesvirus 1 = test: Antiviral activity against HSV1 infected in Vero-76 cells after 3 days by plaque reduction assay; assay type: functional, organism-based; conditions: Human alphaherpesvirus 1, Vero 76, 72 h
# Vero = test: Cytotoxicity against african green monkey Vero 76 cells by crystal violet staining; assay type: cell-based; conditions: chlorocebus sabaeus, vero
# Method in brief: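 Mock-infected Vero 76 seeded at 4 × 10^5 cells/mL, run in parallel with plaque assays, with or without serial compound dilutions. Cell number of monolayers determined by crystal violet staining. CC50 = concentration reducing viable cell number 50%.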
# [6] = test system: Vesicular stomatitis virus; test: Antiviral activity against Vesicular stomatitis virus after 2 days by plaque reduction assay; assay type: functional, organism-based
# [7] = test system: Human immunodeficiency virus 1; test: Antiviral activity against HIV1 infected in human MT4 cells assessed as inhibition of virus-induced cytopathicity after 4 days by MTT assay; assay type: functional, organism-based
# Vaccinia virus = test: Antiviral activity against Vaccinia virus after 3 days by plaque reduction assay; assay type: functional, organism-based; conditions: Orthopoxvirus vaccinia
Structure (SMILES),CC50 [1] [µM],CC50 (MT4) [µM],EC50 (Yellow fever virus) [µM],CC50 [2] [µM],EC50 [3] [µM],EC50 (Poliovirus 1) [µM],EC50 (Coxsackievirus B2) [µM],EC50 [4] [µM],EC50 [5] [µM],EC50 (Human alphaherpesvirus 1) [µM],CC50 (Vero) [µM],Activity [6],inhibition [7],Activity (Vaccinia virus)
COc1c(C)c2c(c(O)c1C/C=C(\C)CCC(=O)O)C(=O)OC2 [MYCOPHENOLIC ACID],> 100,0.2,> 100,42,0.6,> 13,> 13,> 100,> 42,> 13,≥ 13,–,–,–
O=c1cnn([C@@H]2O[C@H](CO)[C@@H](O)[C@H]2O)c(=O)[nH]1 [6-AZAURIDINE],> 100,–,–,> 100,–,> 20,> 20,> 100,> 100,> 20,20,–,–,–
Cn1c2cc(N3CCN(c4ccccn4)CC3)c(N)cc2c(=O)c2c(O)cc(O)cc21,–,–,–,–,–,–,–,–,0.6,–,–,–,–,–
c1ccc(/N=N/Nc2ccccc2)cc1,–,–,> 100,–,≥ 90,> 90,> 90,> 100,> 100,> 90,–,inactive,inactive,inactive
Clc1cccc(/N=N/N2CCCC2)c1,> 100,> 100,> 100,> 100,> 100,≥ 100,> 100,> 100,–,> 100,≥ 100,inactive,inactive,inactive
Clc1ccc(/N=N/N2CCCCC2)cc1,> 100,> 100,> 100,> 100,> 100,> 100,> 100,> 100,–,> 100,> 100,inactive,inactive,inactive
c1ccc(/N=N/N2CCN(c3ccccc3)CC2)cc1,> 100,33,> 100,> 100,8,> 100,> 100,> 100,–,> 100,≥ 100,inactive,inactive,inactive
c1ccc(/N=N/N2CCN(c3ncccn3)CC2)cc1,> 100,90,> 100,> 100,> 65,> 65,10,> 100,–,> 65,65,inactive,inactive,inactive
Clc1ccc(/N=N/N2CCCC2)cc1Cl,50,75,> 50,70,20,25,> 58,> 50,–,> 58,58,inactive,inactive,inactive
Clc1ccc(/N=N/N2CCCC2)cc1,> 100,> 100,> 100,> 100,> 100,42,> 100,> 100,–,> 100,> 100,inactive,inactive,inactive
Brc1ccc(/N=N/N2CCCC2)cc1,> 100,> 100,> 100,> 100,> 100,51,> 100,> 100,–,> 100,≥ 100,inactive,inactive,inactive
